How the values were obtained:
SR = assay: Growth inhibition of human SR cells after 48 hrs by sulforhodamine B assay; format: functional
SK-OV-3 = assay: Growth inhibition of human SKOV3 cells after 48 hrs by sulforhodamine B assay; format: functional; conditions: SK-OV-3, 48 h
CAKI-1 = assay: Growth inhibition of human CAKI-1 cells after 48 hrs by sulforhodamine B assay; format: functional; conditions: CAKI-1, 48 h
How it was run: (§1)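 NCI 60-cell-line screen. Compounds tested at five 10-fold dilutions from 10^-4 to 10^-8 M. Cells exposed for the last 48 h of a 72 h incubation, growth estimated by sulforhodamine B protein assay. GI50 is the concentration giving 50% growth inhibition. Values beyond the tested range are expressed as greater or lesser than the extreme concentration.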

A549 = assay: Growth inhibition of human A549 cells after 48 hrs by sulforhodamine B assay; format: functional; conditions: A549, 48 h; how it was run: as §1
[1] = Growth inhibition of human RXF393 cells after 48 hrs by sulforhodamine B assay; format: functional; conditions: RXF 393, 48 h
[2] = Growth inhibition of human SF295 cells after 48 hrs by sulforhodamine B assay; format: functional; conditions: SF-295, 48 h
[3] = Growth inhibition of human EKVX cells after 48 hrs by sulforhodamine B assay; format: functional; how it was run: as §1
HCT-116 = assay: Growth inhibition of human HCT116 cells after 48 hrs by sulforhodamine B assay; format: functional; conditions: HCT-116, 48 h; how it was run: as §1
U-251 = assay: Growth inhibition of human U251 cells after 48 hrs by sulforhodamine B assay; format: functional; conditions: U-251, 48 h
OVCAR-4 = assay: Growth inhibition of human OVCAR4 cells after 48 hrs by sulforhodamine B assay; format: functional; conditions: OVCAR-4, 48 h; how it was run: as §1
[4] = Growth inhibition of human COLO205 cells after 48 hrs by sulforhodamine B assay; format: functional; conditions: COLO 205, 48 h; how it was run: as §1
[5] = Growth inhibition of human Hs 578T cells after 48 hrs by sulforhodamine B assay; format: functional; how it was run: as §1
SK-MEL-5 = assay: Growth inhibition of human SK-MEL-5 cells after 48 hrs by sulforhodamine B assay; format: functional; conditions: SK-MEL-5, 48 h
PC-3 = assay: Growth inhibition of human PC3 cells after 48 hrs by sulforhodamine B assay; format: functional; conditions: PC-3, 48 h
UACC-62 = assay: Growth inhibition of human UACC62 cells after 48 hrs by sulforhodamine B assay; format: functional; conditions: UACC-62, 48 h
M14 = assay: Growth inhibition of human M14 cells after 48 hrs by sulforhodamine B assay; format: functional; conditions: M14, 48 h; how it was run: as §1
MCF7 = assay: Growth inhibition of human MCF7 cells after 48 hrs by sulforhodamine B assay; format: functional; conditions: MCF7, 48 h; how it was run: as §1
MT4 = assay: Antiproliferative activity against human MT4 cells after 96 hrs by MTT assay; format: functional, cell-based; conditions: MT4, 96 h
How it was run: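 Exponentially growing MT-4 cells (CD4+ human T-cells carrying integrated HTLV-1 genome), seeded at 1×10^5 cells/mL in RPMI-1640 with 10% FCS and antibiotics. Serial dilutions of compound (DMSO stock 100 mM, diluted in medium), 37 °C, 5% CO₂, 96 h. Viability read by MTT. 50% inhibition versus untreated controls by linear regression. Mean ± SD of three independent determinations.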

[6] = Growth inhibition of human HOP92 cells after 48 hrs by sulforhodamine B assay; format: functional; conditions: HOP-92, 48 h; how it was run: as §1
NCI-H522 = assay: Growth inhibition of human NCI-H522 cells after 48 hrs by sulforhodamine B assay; format: functional; conditions: NCI-H522, 48 h; how it was run: as §1
MDA-MB-435 = assay: Growth inhibition of human MDA-MB-435 cells after 48 hrs by sulforhodamine B assay; format: functional; conditions: MDA-MB-435, 48 h; how it was run: as §1
ACHN = assay: Growth inhibition of human ACHN cells after 48 hrs by sulforhodamine B assay; format: functional; how it was run: as §1
HL-60(TB) = assay: Growth inhibition of human HL-60(TB) cells after 48 hrs by sulforhodamine B assay; format: functional; conditions: HL-60, 48 h
How it was run: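 NCI 60-cell-line screen, HL-60(TB) included. Compound given at five 10-fold dilutions from 10^-4 to 10^-8 M. Cells exposed for the last 48 h of a 72 h incubation. Growth or viability estimated by sulforhodamine B protein assay. GI50 is the concentration giving 50% growth inhibition. Values outside the tested range are reported as greater or less than the highest or lowest concentration.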

T47D = assay: Growth inhibition of human T47D cells after 48 hrs by sulforhodamine B assay; format: functional
K562 = assay: Growth inhibition of human K562 cells after 48 hrs by sulforhodamine B assay; format: functional; conditions: K562, 48 h; how it was run: as §1
MDA-MB-468 = assay: Growth inhibition of human MDA-MB-468 cells after 48 hrs by sulforhodamine B assay; format: functional; conditions: MDA-MB-468, 48 h; how it was run: as §1
KM12 = assay: Growth inhibition of human KM12 cells after 48 hrs by sulforhodamine B assay; format: functional; conditions: KM12, 48 h; how it was run: as §1
SNB-75 = assay: Growth inhibition of human SNB75 cells after 48 hrs by sulforhodamine B assay; format: functional; conditions: SNB-75, 48 h
[7] = Growth inhibition of human RPMI8226 cells after 48 hrs by sulforhodamine B assay; format: functional; conditions: RPMI-8226, 48 h
NCI-H460 = assay: Growth inhibition of human NCI-H460 cells after 48 hrs by sulforhodamine B assay; format: functional; conditions: NCI-H460, 48 h; how it was run: as §1
NCI-H23 = assay: Growth inhibition of human NCI-H23 cells after 48 hrs by sulforhodamine B assay; format: functional; conditions: NCI-H23, 48 h; how it was run: as §1
[8] = Growth inhibition of human LOXIMVI cells after 48 hrs by sulforhodamine B assay; format: functional; conditions: LOX IMVI; how it was run: as §1

Question: Which results are given for `O=C(/C(=C\c1c(-c2ccccc2)[nH]c2ccccc12)S(=O)(=O)c1ccccc1)c1ccccc1`?
Answer: GI50 (SR): 9.9 µM; GI50 (SK-OV-3): 7.6 µM; GI50 (CAKI-1): 3.1 µM; GI50 (A549): 35 µM; GI50 [1]: 97.1 µM; GI50 [2]: 3.5 µM; GI50 [3]: 4.6 µM; GI50 (HCT-116): 4.9 µM; GI50 (U-251): 8.6 µM; GI50 (OVCAR-4): 6.6 µM; GI50 [4]: 7.8 µM; GI50 [5]: 39.5 µM; GI50 (SK-MEL-5): 9 µM; GI50 (PC-3): 5 µM; GI50 (UACC-62): 9 µM; GI50 (M14): 15.6 µM; GI50 (MCF7): 5 µM; EC50 (MT4): 3 µM; GI50 [6]: 5 µM; GI50 (NCI-H522): 91.8 µM; GI50 (MDA-MB-435): 3.9 µM; GI50 (ACHN): 6.7 µM; GI50 (HL-60(TB)): 5 µM; GI50 (T47D): 3.4 µM; GI50 (K562): 6.5 µM; GI50 (MDA-MB-468): 4.2 µM; GI50 (KM12): 5.1 µM; GI50 (SNB-75): 10.1 µM; GI50 [7]: 7.6 µM; GI50 (NCI-H460): 5.9 µM; GI50 (NCI-H23): 9.6 µM; GI50 [8]: 74.7 µM

Source: ChEMBL document CHEMBL3616442, “Unconventional Knoevenagel-type indoles: Synthesis and cell-based studies for the identification of pro-apoptotic agents” (Eur J Med Chem, 2015)
